Data on one compound can be found in ChEMBL document CHEMBL3045217, “Factors affecting the synergy of thiabendazole, sodium bicarbonate, and heat to control postharvest green mold of citrus fruit” (J Agric Food Chem, 2008).

Data set [1] concerns Penicillium digitatum. Description: Fungicidal activity against TBZ-resistant Penicillium digitatum infected Nova mandarins assessed as postharvest green mold incidence at 400 mg/L treated for 1 min at 40 degC at 20 hr after fungal conidial inoculation measured after 5 days of storage at 20 degC in presence of 1% SBC (water Rvb = 76.7%). The class given is functional.
A further data set concerns Cuticular wax. The data set is described as follows: Drug residues in Citrus sinensis cvs. Salustiana (Salustiana oranges) cuticular wax at 600 mg/L treated for 3 min at 20 degC postharvest measured after overnight incubation at 17 degC by GC analysis. Conditions: 0.05 h. It is filed as ADME. A digest of the protocol:
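'Salustiana' oranges were washed with water and air-dried. They were dipped 1 or 3 min in TBZ 600 mg/L at 20 or 50 °C, or 1 min in TBZ 600 mg/L plus 2% SBC at 20 °C, then dried overnight at 17 °C in the dark. Surface residue was taken by water extraction and wax residue by chloroform extraction. Inner residue was measured in fruit after both extractions. Extracts were dried under N2, taken up in acetone and analysed by GC. Values are mg/kg on a whole-fruit basis.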

Data set [2] relates to Penicillium digitatum. Description: Fungicidal activity against Penicillium digitatum infected Valenica oranges assessed as fruit weight loss at 600 mg/L treated for 1 min at 20 degC postharvest at 20 hr after fungal conidial inoculation measured after 14 days of storage at 17 degC (water Rvb = 5.62%). It is filed as functional.
Data set [3] concerns Fruit. The data set is described as follows: Drug residues in Citrus sinensis cvs. Valencia late (Valencia oranges) at 600 mg/L treated for 1 min at 20 degC postharvest measured immediately post-drug treatment in presence of 2% SBC by GC analysis. The class given is ADME. A digest of the protocol:
(§1)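 'Valencia' oranges were dipped 1 min in TBZ at 600 mg/L (20 °C, ±0.5, 1 or 2% wt/vol SBC), 400 mg/L (40 °C, ±SBC) or 200 mg/L (50 °C, alone), then air-dried. They were sampled at 0, 10 and 20 days at 17 °C. Peel of five fruit was frozen, and 5 g of homogenate was extracted with ethyl acetate/hexane (1/1) plus NaCl. The extract was dried under N2, taken up in acetone and analysed by GC. Results are mg/kg on a whole-fruit basis.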

The test system of data set [4] is Penicillium digitatum. Description: Fungicidal activity against TBZ-sensitive Penicillium digitatum infected Valencia oranges assessed as postharvest green mold incidence at 600 mg/L treated for 1 min at 20 degC at 20 hr after fungal conidial inoculation measured after 7 days of storage at 20 degC (water Rvb = 92.5%). It is filed as functional.
The subject of data set [5] is Penicillium digitatum. Description: Fungicidal activity against TBZ-sensitive Penicillium digitatum infected Valencia oranges assessed as postharvest green mold incidence at 600 mg/L treated for 1 min at 20 degC at 20 hr after fungal conidial inoculation measured after 7 days of storage at 20 degC in presence of 0.5% SBC (water Rvb = 64.2%). It is filed as functional. In a few lines:
(§2)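 Fruit were surface-disinfected in 1 g/L hypochlorite for 30 s, rinsed, dried, then wounded twice equatorially (2 mm × 2 mm rod). Inoculation was a 1 min dip in P. digitatum conidia, 1 × 10^5 conidia/mL final. Fruit were held 20 h at 20 °C and 90% RH, dipped 1 min (SBC wt/vol), and air-dried. Storage was 20 °C, 90% RH. Decay incidence (% fruit with lesions) was scored at 5 d for mandarins and 7 d for oranges. Three replicates of 40 fruit were used; arcsin-transformed data were compared by LSD, p ≤ 0.05.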

Data set [6] has as its system Penicillium digitatum. The data set is described as follows: Fungicidal activity against TBZ-resistant Penicillium digitatum infected Nova mandarins assessed as postharvest green mold incidence at 400 mg/L treated for 1 min at 40 degC at 20 hr after fungal conidial inoculation measured after 5 days of storage at 20 degC in presence of 2% SBC (water Rvb = 61.7%). It is filed as functional.

Data set [7] concerns Fruit. The data set is described as follows: Drug residues in Citrus sinensis cvs. Valencia late (Valencia oranges) at 600 mg/L treated for 1 min at 20 degC postharvest measured after 10 days of storage at 17 degC by GC analysis. It is filed as ADME. In a few lines:
as §1

The subject of data set [8] is Penicillium digitatum. Description: Fungicidal activity against TBZ-resistant Penicillium digitatum infected Nova mandarins assessed as postharvest green mold incidence at 600 mg/L treated for 1 min at 20 degC at 20 hr after fungal conidial inoculation measured after 5 days of storage at 20 degC in presence of 1% SBC (water Rvb = 83.3%). The class given is functional.

In data set [9] the test system is Penicillium digitatum. Description: Fungicidal activity against TBZ-sensitive Penicillium digitatum infected Valencia oranges assessed as postharvest green mold incidence at 400 mg/L treated for 1 min at 40 degC at 20 hr after fungal conidial inoculation measured after 7 days of storage at 20 degC in presence of 2% SBC (water Rvb = 14.2%). It is filed as functional. A digest of the protocol: as §2

The subject of data set [10] is Fruit. Description: Drug residues in Citrus sinensis cvs. Valencia late (Valencia oranges) at 400 mg/L treated for 1 min at 40 degC postharvest measured after 20 days of storage at 17 degC by GC analysis. It is filed as ADME. In a few lines:
as §1

The subject of data set [11] is Fruit. Description: Drug residues in Citrus sinensis cvs. Valencia late (Valencia oranges) at 400 mg/L treated for 1 min at 40 degC postharvest measured immediately post-drug treatment in presence of 2% SBC by GC analysis. The class given is ADME. A digest of the protocol: as §1
Data set [12] has as its system Fruit. The data set is described as follows: Drug residues in Citrus sinensis cvs. Valencia late (Valencia oranges) at 400 mg/L treated for 1 min at 40 degC postharvest measured after 10 days of storage at 17 degC by GC analysis. The class given is ADME. In a few lines:
as §1

Data set [13] deals with Fruit. Description: Drug residues in Citrus sinensis cvs. Valencia late (Valencia oranges) at 600 mg/L treated for 1 min at 20 degC postharvest measured after 10 days of storage at 17 degC in presence of 2% SBC by GC analysis. The class given is ADME. A digest of the protocol: as §1
Data set [14] deals with Fruit. The data set is described as follows: Drug residues in Citrus sinensis cvs. Valencia late (Valencia oranges) at 600 mg/L treated for 1 min at 20 degC postharvest measured after 20 days of storage at 17 degC in presence of 2% SBC by GC analysis. The class given is ADME. A digest of the protocol: as §1
The test system of data set [15] is Fruit. Description: Drug residues in Citrus sinensis cvs. Valencia late (Valencia oranges) at 600 mg/L treated for 1 min at 20 degC postharvest measured after 20 days of storage at 17 degC in presence of 0.5% SBC by GC analysis. The class given is ADME. A digest of the protocol:
as §1

In data set [16] the test system is Penicillium digitatum. Description: Fungicidal activity against Penicillium digitatum infected Valenica oranges assessed as fruit weight loss at 600 mg/L treated for 1 min at 20 degC postharvest at 20 hr after fungal conidial inoculation measured after 21 days of storage at 17 degC in presence of 2% SBC (water Rvb = 11.89%). It is filed as functional.
The test system of data set [17] is Penicillium digitatum. Description: Fungicidal activity against Penicillium digitatum infected Valenica oranges assessed as fruit weight loss at 600 mg/L treated for 1 min at 20 degC postharvest at 20 hr after fungal conidial inoculation measured after 7 days of storage at 17 degC in presence of 0.5% SBC (water Rvb = 3.90%). It is filed as functional.
Data set [18] concerns Penicillium digitatum. The data set is described as follows: Fungicidal activity against Penicillium digitatum infected Valenica oranges assessed as fruit weight loss at 400 mg/L treated for 1 min at 40 degC postharvest at 20 hr after fungal conidial inoculation measured after 21 days of storage at 17 degC in presence of 0.5% SBC (water Rvb = 11.43%). It is filed as functional.

Regarding `c1ccc2[nH]c(-c3cscn3)nc2c1` [THIABENDAZOLE], the Activity amounted to 40% in the data set on Penicillium digitatum [1]; 6.33% in the data set with Penicillium digitatum [2]; 31.7% in the data set with Penicillium digitatum [4]; 18.3% with Penicillium digitatum [5]; 23.3% in the data set on Penicillium digitatum [6]; 65% in the data set on Penicillium digitatum [8]. In addition, the Activity in the data set on Penicillium digitatum [9] is 12.5%; in the data set with Penicillium digitatum [16] it was 13.39%; in the data set with Penicillium digitatum [17], 4.28%; in the data set with Penicillium digitatum [18] it was 12.23%. In addition, the Drug uptake with Cuticular wax is 0.11 mg/kg; in the data set with Fruit [3], 1.22 mg/kg; in the data set on Fruit [7] it was 1.57 mg/kg; in the data set on Fruit [10] it was 0.87 mg/kg; in the data set on Fruit [11], 0.74 mg/kg; with Fruit [12], 0.89 mg/kg. Besides, the Drug uptake in the data set with Fruit [13] was 1.23 mg/kg; in the data set on Fruit [14], 1.38 mg/kg; with Fruit [15], 1.31 mg/kg.
